Converted amounts (≈) assume the structure as drawn.
What was measured:
Assay type in all cases: functional
Talaromyces marneffei [1] = experiment: Ratio of MFC to MIC for Penicillium marneffei
Procedure, shortened: (§1)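 MFC: 0.1 ml from each MIC tube was spread on agar and colonies were counted after 48 h at 35 °C. MFC is the lowest concentration killing 99.9% of the inoculum. The MFC/MIC ratio was then calculated to classify activity as fungistatic or fungicidal.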

Staphylococcus aureus [2] = experiment: Antibacterial activity against Staphylococcus aureus ATCC 25923 after 24 hrs by two fold dilution technique; settings: ATCC 25923, 24 h
Procedure, shortened: (§2)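 Broth dilution MIC. Nutrient broth held log two-fold serial dilutions of compound and was inoculated with about 5 × 10⁵ c.f.u./ml of actively dividing bacteria. Incubation was 24 h at 37 °C, with growth checked visually and spectrophotometrically. MIC is the lowest concentration arresting growth.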

Pseudomonas aeruginosa [3] = experiment: Antibacterial activity against Pseudomonas aeruginosa ATCC 27853 after 24 hrs by two fold dilution technique; settings: ATCC 27853, 24 h; procedure, shortened: as §2
Klebsiella pneumoniae [4] = experiment: Antibacterial activity against Klebsiella pneumoniae after 18 to 24 hrs
Aspergillus fumigatus [5] = experiment: Antifungal activity against Aspergillus fumigatus after 48 hrs by two fold dilution technique
Procedure, shortened: (§3)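 Broth MIC. Broth with log two-fold serial dilutions of compound was inoculated with about 1.6 × 10⁴–6 × 10⁴ c.f.u./ml of fungus and incubated 48 h at 35 °C. MIC is the lowest concentration arresting fungal growth.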

Pseudomonas aeruginosa [6] = experiment: Antibacterial activity against Pseudomonas aeruginosa ATCC 27853 after 24 hrs by disc diffusion method
Procedure, shortened: (§4)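 Agar disc diffusion. A standard inoculum of […] c.f.u./ml (0.5 McFarland) was spread evenly on agar. 6 mm Whatman no. 1 paper discs, dry-heat sterilized (140 °C, 1 h), were soaked in test compound and placed on nutrient agar. Plates were inverted and incubated 24 h at 37 °C. Read-out: diameter of the inhibition zone.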

Candida albicans [7] = experiment: Antifungal activity against Candida albicans after 48 hrs by two fold dilution technique; procedure, shortened: as §3
Streptococcus pyogenes [8] = experiment: Antibacterial activity against Streptococcus pyogenes after 24 hrs by disc diffusion method; procedure, shortened: as §4
Aspergillus fumigatus [9] = experiment: Antifungal activity against Aspergillus fumigatus after 48 hrs by disk diffusion method
Procedure, shortened: (§5)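 Agar well diffusion with compounds in DMSO. The dish was lawned with a saline spore suspension, excess decanted, and dried 1 h at 37 °C. Wells were punched. Read-out: inhibition zone in mm. Griseofulvin served as standard and DMSO as negative control.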

Talaromyces marneffei [10] = experiment: Antifungal activity against Penicillium marneffei after 48 hrs by two fold dilution technique; procedure, shortened: as §3
Staphylococcus aureus [11] = experiment: Antibacterial activity against Staphylococcus aureus ATCC 25923 after 24 hrs by disc diffusion method; procedure, shortened: as §4
Staphylococcus aureus [12] = experiment: Antibacterial activity against Staphylococcus aureus ATCC 25923 after 18 to 24 hrs
Escherichia coli [13] = experiment: Antibacterial activity against Escherichia coli ATCC 25922 after 24 hrs by disc diffusion method; procedure, shortened: as §4
Streptococcus pyogenes [14] = experiment: Antibacterial activity against Streptococcus pyogenes after 18 to 24 hrs
[15] = test system: Trichophyton mentagrophytes; experiment: Antifungal activity against Trichophyton mentagrophytes after 48 hrs by disk diffusion method; procedure, shortened: as §5
Klebsiella pneumoniae [16] = experiment: Antibacterial activity against Klebsiella pneumoniae after 24 hrs by disc diffusion method; procedure, shortened: as §4
Talaromyces marneffei [17] = experiment: Antifungal activity against Penicillium marneffei after 48 hrs by disk diffusion method; procedure, shortened: as §5
Pseudomonas aeruginosa [18] = experiment: Antibacterial activity against Pseudomonas aeruginosa ATCC 27853 after 18 to 24 hrs
[19] = test system: Trichophyton mentagrophytes; experiment: Ratio of MFC to MIC for Trichophyton mentagrophytes; procedure, shortened: as §1
Candida albicans [20] = experiment: Ratio of MFC to MIC for Candida albicans; procedure, shortened: as §1
Aspergillus fumigatus [21] = experiment: Ratio of MFC to MIC for Aspergillus fumigatus; procedure, shortened: as §1
Klebsiella pneumoniae [22] = experiment: Antibacterial activity against Klebsiella pneumoniae after 24 hrs by two fold dilution technique; procedure, shortened: as §2
Streptococcus pyogenes [23] = experiment: Antibacterial activity against Streptococcus pyogenes after 24 hrs by two fold dilution technique; procedure, shortened: as §2
Candida albicans [24] = experiment: Antifungal activity against Candida albicans after 48 hrs by disk diffusion method; procedure, shortened: as §5
Escherichia coli [25] = experiment: Antibacterial activity against Escherichia coli ATCC 25922 after 18 to 24 hrs
[26] = test system: Trichophyton mentagrophytes; experiment: Antifungal activity against Trichophyton mentagrophytes after 48 hrs by two fold dilution technique; procedure, shortened: as §3
Escherichia coli [27] = experiment: Antibacterial activity against Escherichia coli ATCC 25922 after 24 hrs by two fold dilution technique; settings: ATCC 25922, 24 h; procedure, shortened: as §2

C=CCCCCCCCCc1nnc(Nc2ccccc2)o1
Ratio (Talaromyces marneffei [1]): 2
MIC (Staphylococcus aureus [2]): 6.25 µg/mL (≈ 20.9 µM)
MIC (Pseudomonas aeruginosa [3]): 12.5 µg/mL (≈ 41.7 µM)
MBC (Klebsiella pneumoniae [4]): 25 µg/mL (≈ 83.5 µM)
MFC (Aspergillus fumigatus [5]): 100 µg/mL (≈ 334 µM)
MIC (Aspergillus fumigatus [5]): 25 µg/mL (≈ 83.5 µM)
diameter of the inhibition zone (DIZ) (Pseudomonas aeruginosa [6]): 17.3 mm
MFC (Candida albicans [7]): 50 µg/mL (≈ 167 µM)
MIC (Candida albicans [7]): 25 µg/mL (≈ 83.5 µM)
diameter of the inhibition zone (DIZ) (Streptococcus pyogenes [8]): 18 mm
diameter of the inhibition zone (DIZ) (Aspergillus fumigatus [9]): 20.8 mm
MFC (Talaromyces marneffei [10]): 25 µg/mL (≈ 83.5 µM)
MIC (Talaromyces marneffei [10]): 12.5 µg/mL (≈ 41.7 µM)
diameter of the inhibition zone (DIZ) (Staphylococcus aureus [11]): 17.7 mm
MBC (Staphylococcus aureus [12]): 25 µg/mL (≈ 83.5 µM)
diameter of the inhibition zone (DIZ) (Escherichia coli [13]): 19.8 mm
MBC (Streptococcus pyogenes [14]): 50 µg/mL (≈ 167 µM)
diameter of the inhibition zone (DIZ) [15]: 16.9 mm
diameter of the inhibition zone (DIZ) (Klebsiella pneumoniae [16]): 16.8 mm
diameter of the inhibition zone (DIZ) (Talaromyces marneffei [17]): 15.2 mm
MBC (Pseudomonas aeruginosa [18]): 50 µg/mL (≈ 167 µM)
Ratio [19]: 4
Ratio (Candida albicans [20]): 2
Ratio (Aspergillus fumigatus [21]): 4
MIC (Klebsiella pneumoniae [22]): 12.5 µg/mL (≈ 41.7 µM)
MIC (Streptococcus pyogenes [23]): 12.5 µg/mL (≈ 41.7 µM)
diameter of the inhibition zone (DIZ) (Candida albicans [24]): 24.2 mm
MBC (Escherichia coli [25]): 50 µg/mL (≈ 167 µM)
MFC [26]: 50 µg/mL (≈ 167 µM)
MIC [26]: 12.5 µg/mL (≈ 41.7 µM)
MIC (Escherichia coli [27]): 12.5 µg/mL (≈ 41.7 µM)

CCCCCCCC/C=C\CCCCCCCc1nnc(Nc2ccccc2)s1
Ratio (Talaromyces marneffei [1]): 2
MIC (Staphylococcus aureus [2]): 12.5 µg/mL (≈ 30.2 µM)
MIC (Pseudomonas aeruginosa [3]): 12.5 µg/mL (≈ 30.2 µM)
MBC (Klebsiella pneumoniae [4]): 50 µg/mL (≈ 121 µM)
MFC (Aspergillus fumigatus [5]): 25 µg/mL (≈ 60.4 µM)
MIC (Aspergillus fumigatus [5]): 6.25 µg/mL (≈ 15.1 µM)
diameter of the inhibition zone (DIZ) (Pseudomonas aeruginosa [6]): 16.3 mm
MFC (Candida albicans [7]): 12.5 µg/mL (≈ 30.2 µM)
MIC (Candida albicans [7]): 6.25 µg/mL (≈ 15.1 µM)
diameter of the inhibition zone (DIZ) (Streptococcus pyogenes [8]): 13.1 mm
diameter of the inhibition zone (DIZ) (Aspergillus fumigatus [9]): 23.8 mm
MFC (Talaromyces marneffei [10]): 12.5 µg/mL (≈ 30.2 µM)
MIC (Talaromyces marneffei [10]): 6.25 µg/mL (≈ 15.1 µM)
diameter of the inhibition zone (DIZ) (Staphylococcus aureus [11]): 12.9 mm
MBC (Staphylococcus aureus [12]): 25 µg/mL (≈ 60.4 µM)
diameter of the inhibition zone (DIZ) (Escherichia coli [13]): 14.8 mm
MBC (Streptococcus pyogenes [14]): 100 µg/mL (≈ 242 µM)
diameter of the inhibition zone (DIZ) [15]: 20.3 mm
diameter of the inhibition zone (DIZ) (Klebsiella pneumoniae [16]): 12.1 mm
diameter of the inhibition zone (DIZ) (Talaromyces marneffei [17]): 16.1 mm
MBC (Pseudomonas aeruginosa [18]): 25 µg/mL (≈ 60.4 µM)
Ratio [19]: 2
Ratio (Candida albicans [20]): 2
Ratio (Aspergillus fumigatus [21]): 4
MIC (Klebsiella pneumoniae [22]): 25 µg/mL (≈ 60.4 µM)
MIC (Streptococcus pyogenes [23]): 12.5 µg/mL (≈ 30.2 µM)
diameter of the inhibition zone (DIZ) (Candida albicans [24]): 27.2 mm
MBC (Escherichia coli [25]): 50 µg/mL (≈ 121 µM)
MFC [26]: 12.5 µg/mL (≈ 30.2 µM)
MIC [26]: 6.25 µg/mL (≈ 15.1 µM)
MIC (Escherichia coli [27]): 25 µg/mL (≈ 60.4 µM)

C=CCCCCCCCCc1nnc(Nc2ccccc2)s1
Ratio (Talaromyces marneffei [1]): 4
MIC (Staphylococcus aureus [2]): 12.5 µg/mL (≈ 39.6 µM)
MIC (Pseudomonas aeruginosa [3]): 12.5 µg/mL (≈ 39.6 µM)
MBC (Klebsiella pneumoniae [4]): 50 µg/mL (≈ 158 µM)
MFC (Aspergillus fumigatus [5]): 100 µg/mL (≈ 317 µM)
MIC (Aspergillus fumigatus [5]): 25 µg/mL (≈ 79.2 µM)
diameter of the inhibition zone (DIZ) (Pseudomonas aeruginosa [6]): 17.2 mm
MFC (Candida albicans [7]): 50 µg/mL (≈ 158 µM)
MIC (Candida albicans [7]): 25.5 µg/mL (≈ 80.8 µM)
diameter of the inhibition zone (DIZ) (Streptococcus pyogenes [8]): 13.5 mm
diameter of the inhibition zone (DIZ) (Aspergillus fumigatus [9]): 16.5 mm
MFC (Talaromyces marneffei [10]): 100 µg/mL (≈ 317 µM)
MIC (Talaromyces marneffei [10]): 25 µg/mL (≈ 79.2 µM)
diameter of the inhibition zone (DIZ) (Staphylococcus aureus [11]): 13.1 mm
MBC (Staphylococcus aureus [12]): 25 µg/mL (≈ 79.2 µM)
diameter of the inhibition zone (DIZ) (Escherichia coli [13]): 15.2 mm
MBC (Streptococcus pyogenes [14]): 50 µg/mL (≈ 158 µM)
diameter of the inhibition zone (DIZ) [15]: 14.1 mm
diameter of the inhibition zone (DIZ) (Klebsiella pneumoniae [16]): 12.8 mm
diameter of the inhibition zone (DIZ) (Talaromyces marneffei [17]): 10.2 mm
MBC (Pseudomonas aeruginosa [18]): 25 µg/mL (≈ 79.2 µM)
Ratio [19]: 2
Ratio (Candida albicans [20]): 2
Ratio (Aspergillus fumigatus [21]): 4
MIC (Klebsiella pneumoniae [22]): 25 µg/mL (≈ 79.2 µM)
MIC (Streptococcus pyogenes [23]): 25 µg/mL (≈ 79.2 µM)
diameter of the inhibition zone (DIZ) (Candida albicans [24]): 19.5 mm
MBC (Escherichia coli [25]): 100 µg/mL (≈ 317 µM)
MFC [26]: 50 µg/mL (≈ 158 µM)
MIC [26]: 25 µg/mL (≈ 79.2 µM)
MIC (Escherichia coli [27]): 25 µg/mL (≈ 79.2 µM)

CCCCCCCC/C=C\CCCCCCCc1nnc(Nc2ccccc2)o1
Ratio (Talaromyces marneffei [1]): 4
MIC (Staphylococcus aureus [2]): 12.5 µg/mL (≈ 31.4 µM)
MIC (Pseudomonas aeruginosa [3]): 12.5 µg/mL (≈ 31.4 µM)
MBC (Klebsiella pneumoniae [4]): 50 µg/mL (≈ 126 µM)
MFC (Aspergillus fumigatus [5]): 12.5 µg/mL (≈ 31.4 µM)
MIC (Aspergillus fumigatus [5]): 6.25 µg/mL (≈ 15.7 µM)
diameter of the inhibition zone (DIZ) (Pseudomonas aeruginosa [6]): 19.3 mm
MFC (Candida albicans [7]): 25 µg/mL (≈ 62.9 µM)
MIC (Candida albicans [7]): 6.25 µg/mL (≈ 15.7 µM)
diameter of the inhibition zone (DIZ) (Streptococcus pyogenes [8]): 15.6 mm
diameter of the inhibition zone (DIZ) (Aspergillus fumigatus [9]): 23.1 mm
MFC (Talaromyces marneffei [10]): 25 µg/mL (≈ 62.9 µM)
MIC (Talaromyces marneffei [10]): 6.25 µg/mL (≈ 15.7 µM)
diameter of the inhibition zone (DIZ) (Staphylococcus aureus [11]): 15.3 mm
MBC (Staphylococcus aureus [12]): 50 µg/mL (≈ 126 µM)
diameter of the inhibition zone (DIZ) (Escherichia coli [13]): 17.5 mm
MBC (Streptococcus pyogenes [14]): 25 µg/mL (≈ 62.9 µM)
diameter of the inhibition zone (DIZ) [15]: 20.2 mm
diameter of the inhibition zone (DIZ) (Klebsiella pneumoniae [16]): 14.9 mm
diameter of the inhibition zone (DIZ) (Talaromyces marneffei [17]): 15.9 mm
MBC (Pseudomonas aeruginosa [18]): 50 µg/mL (≈ 126 µM)
Ratio [19]: 2
Ratio (Candida albicans [20]): 4
Ratio (Aspergillus fumigatus [21]): 2
MIC (Klebsiella pneumoniae [22]): 12.5 µg/mL (≈ 31.4 µM)
MIC (Streptococcus pyogenes [23]): 25 µg/mL (≈ 62.9 µM)
diameter of the inhibition zone (DIZ) (Candida albicans [24]): 26.1 mm
MBC (Escherichia coli [25]): 50 µg/mL (≈ 126 µM)
MFC [26]: 25 µg/mL (≈ 62.9 µM)
MIC [26]: 12.5 µg/mL (≈ 31.4 µM)
MIC (Escherichia coli [27]): 12.5 µg/mL (≈ 31.4 µM)
